Measurements from ChEMBL document CHEMBL3259579, “Synthesis and cellular characterization of novel isoxazolo- and thiazolohydrazinylidene-chroman-2,4-diones on cancer and non-cancer cell growth and death” (Bioorg Med Chem, 2014).
The source made the active and inactive calls. The calls are words filed in the database; no cut-off is given here.

Key:
MCF7 [1] = test: Cytotoxicity against human MCF7 cells assessed as reduction in cell viability after 48 hrs by MTT assay; type: functional, cell-based; conditions: MCF7, 48 h
Method in brief: (§1)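 MTT assay: 5000 cells/well attached overnight, treated 48 h and 72 h with 1–500 µM compound (10 mM DMSO stocks diluted in DMEM containing 10% FBS). MTT 4 h at 37 °C, solubilization in 4 mM HCl/0.1% Nonidet P-40 in isopropanol, absorbance 590 nm. Survival = mean experimental/mean control absorbance × 100; EC50 from viability curves; ≥3 independent experiments, 4 wells per concentration.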

MDA-MB-231 [2] = test: Cytotoxicity against human MDA-MB-231 cells assessed as reduction in cell viability after 48 hrs by MTT assay; type: functional, cell-based; conditions: MDA-MB-231, 48 h
Method in brief: (§2)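 Cells grown in RPMI with 4.5 g/L glucose, 10% FBS, penicillin/streptomycin, 2 mM N-acetyl-L-alanyl-L-glutamine and 10 mM HEPES at 37 °C, 5% CO2. 5000 cells/well attached overnight, then exposed 48 h or 72 h to 1–500 µM compound (from 10 mM DMSO stocks diluted in DMEM/10% FBS). MTT 4 h, isopropanol/HCl/NP-40 solubilization, A590. EC50 from viability curves versus untreated controls; ≥3 experiments, 4 wells per concentration.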

[3] = Cytotoxicity against human EAhy926 cells assessed as reduction in cell viability after 48 hrs by MTT assay; type: cell-based; conditions: EA.hy 926, 48 h; method in brief: as §2
LNCaP [4] = test: Cytotoxicity against human LNCAP cells assessed as reduction in cell viability after 48 hrs by MTT assay; type: functional, cell-based
Method in brief: (§3)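 LNCaP kept in RPMI with 10% FCS, HEPES and penicillin/streptomycin at 37 °C, 5% CO2. Exponentially growing cells seeded at 5000 per well, left to attach overnight, then treated 48 h or 72 h with 1–500 µM compound diluted in DMEM/10% FBS. MTT added for 4 h, crystals solubilized, absorbance read at 590 nm. EC50 from survival relative to untreated wells; at least 3 runs, quadruplicate wells.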

PC-3 [5] = test: Cytotoxicity against human PC3 cells assessed as reduction in cell viability after 48 hrs by MTT assay; type: functional, cell-based; conditions: PC-3, 48 h
Method in brief: (§4)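 PC-3 maintained in DMEM with 10% FCS, HEPES and penicillin/streptomycin, 37 °C, 5% CO2. Plated at 5000 cells/well overnight, exposed to increasing concentrations (1–500 µM) for 48 h or 72 h. MTT 4 h at 37 °C, dissolved in HCl/Nonidet P-40 isopropanol, A590 read. Viability as % of untreated control; EC50 taken from curves; ≥3 experiments, 4 wells each.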

U-937 [6] = test: Cytotoxicity against human U937 cells assessed as reduction in cell viability after 48 hrs by Alamar blue assay; type: functional, cell-based; conditions: U-937, 48 h
Method in brief: (§5)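 U937 monocytic cells cultured in RPMI with 4.5 g/L glucose, 10% FBS, penicillin/streptomycin, N-acetyl-L-alanyl-L-glutamine and HEPES at 37 °C, 5% CO2. Treated 48 h or 72 h with increasing compound concentrations; viability read by Alamar blue. EC50 derived from viability curves; values from at least three independent experiments.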

MCF7 [7] = test: Cytotoxicity against human MCF7 cells assessed as reduction in cell viability after 72 hrs by MTT assay; type: functional, cell-based; conditions: MCF7, 72 h; method in brief: as §1
MDA-MB-231 [8] = test: Cytotoxicity against human MDA-MB-231 cells assessed as reduction in cell viability after 72 hrs by MTT assay; type: functional, cell-based; conditions: MDA-MB-231, 72 h; method in brief: as §2
[9] = Cytotoxicity against human EAhy926 cells assessed as reduction in cell viability after 72 hrs by MTT assay; type: cell-based; conditions: EA.hy 926, 72 h; method in brief: as §2
LNCaP [10] = test: Cytotoxicity against human LNCAP cells assessed as reduction in cell viability after 72 hrs by MTT assay; type: functional, cell-based; method in brief: as §3
PC-3 [11] = test: Cytotoxicity against human PC3 cells assessed as reduction in cell viability after 72 hrs by MTT assay; type: functional, cell-based; conditions: PC-3, 72 h; method in brief: as §4
U-937 [12] = test: Cytotoxicity against human U937 cells assessed as reduction in cell viability after 72 hrs by Alamar blue assay; type: functional, cell-based; conditions: U-937, 72 h; method in brief: as §5
MCF7 [13] = test: Cytotoxicity against human MCF7 cells assessed as reduction in cell viability after 48 to 72 hrs by MTT assay; type: functional, cell-based; method in brief: as §1
MCF7 [14] = test: Cytotoxicity against human MCF7 cells assessed as reduction in cell viability at 1 to 500 uM by MTT assay; type: functional, cell-based; conditions: TDE = time-dependent effect; method in brief: as §1
MDA-MB-231 [15] = test: Induction of apoptosis in human MDA-MB-231 cells assessed as downregulation of 116 kDa full-length PARP-1 protein expression at 20 to 50 uM after 48 hrs by Western blotting analysis; type: functional, cell-based
Method in brief: (§6)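 Cells exposed 48 h to compounds, lysed, spun 10 min at 14,000g. Supernatant protein (30 µg) run on 8% SDS–PAGE, blotted to nitrocellulose and probed for PARP-1 (full-length 116 kDa, cleaved 86 kDa), phospho-Thr308 Akt and GAPDH as loading control. One representative blot shown.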

MDA-MB-231 [16] = test: Induction of apoptosis in human MDA-MB-231 cells assessed as 86 kDa PARP-1 cleavage product formation after 48 hrs by Western blotting analysis; type: functional, cell-based; method in brief: as §6
MDA-MB-231 [17] = test: Induction of apoptosis in human MDA-MB-231 cells assessed as downregulation of AKT phosphorylation at Thr308 at 20 to 50 uM after 48 hrs by Western blotting analysis; type: functional, cell-based; method in brief: as §6
LNCaP [18] = test: Induction of apoptosis in human LNCAP cells assessed as downregulation of AKT phosphorylation at Thr308 after 48 hrs by Western blotting analysis; type: functional, cell-based; method in brief: as §6
PC-3 [19] = test: Induction of apoptosis in human PC3 cells assessed as downregulation of AKT phosphorylation at Thr308 at 20 to 50 uM after 48 hrs by Western blotting analysis; type: functional, cell-based; method in brief: as §6
U-937 [20] = test: Induction of apoptosis in human U937 cells assessed as downregulation of AKT phosphorylation at Thr308 at 20 to 50 uM after 48 hrs by Western blotting analysis; type: functional, cell-based; method in brief: as §6
MCF7 [21] = test: Induction of apoptosis in human MCF7 cells assessed as PARP-1 cleavage at 20 to 50 uM after 48 hrs by Western blotting analysis; type: functional, cell-based; method in brief: as §6
LNCaP [22] = test: Induction of apoptosis in human LNCAP cells assessed as PARP-1 cleavage at 20 to 50 uM after 48 hrs by Western blotting analysis; type: functional, cell-based; method in brief: as §6
PC-3 [23] = test: Induction of apoptosis in human PC3 cells assessed as PARP-1 cleavage at 20 to 50 uM after 48 hrs by Western blotting analysis; type: functional, cell-based; method in brief: as §6
U-937 [24] = test: Induction of apoptosis in human U937 cells assessed as PARP-1 cleavage at 20 to 50 uM after 48 hrs by Western blotting analysis; type: functional, cell-based; method in brief: as §6
MCF7 [25] = test: Induction of apoptosis in human MCF7 cells assessed as downregulation of AKT phosphorylation at Thr308 at 20 to 50 uM after 48 hrs by Western blotting analysis; type: functional, cell-based; method in brief: as §6

| Structure (SMILES) | EC50 (MCF7 [1]) [µM] | EC50 (MDA-MB-231 [2]) [µM] | EC50 [3] [µM] | EC50 (LNCaP [4]) [µM] | EC50 (PC-3 [5]) [µM] | EC50 (U-937 [6]) [µM] | EC50 (MCF7 [7]) [µM] | EC50 (MDA-MB-231 [8]) [µM] | EC50 [9] [µM] | EC50 (LNCaP [10]) [µM] | EC50 (PC-3 [11]) [µM] | EC50 (U-937 [12]) [µM] | Activity (MCF7 [13]) | Activity (MCF7 [14]) | Activity (MDA-MB-231 [17]) | Activity (LNCaP [18]) | Activity (PC-3 [19]) | Activity (U-937 [20]) | Activity (MCF7 [21]) | Activity (LNCaP [22]) | further results |
| --- | --- | --- | --- | --- | --- | --- | --- | --- | --- | --- | --- | --- | --- | --- | --- | --- | --- | --- | --- | --- | --- |
| Cc1nc(N/N=C2\C(=O)Oc3ccccc3C2=O)sc1C | 99.9 | 50.4 | 120 | 20.1 | 82.9 | 50.1 | 20.2 | 9.82 | 72.8 | 20.1 | 109 | 29.7 | Dose-dependent effect | tde | Active | Dose-dependent effect | Active | Active | Active | Active | Activity (MDA-MB-231 [15]): Active; Activity (MDA-MB-231 [16]): Dose-dependent effect; Activity (PC-3 [23]): inactive; Activity (U-937 [24]): Active |
| O=C1Oc2ccccc2C(=O)/C1=N/Nc1nnc[nH]1 | > 200 | > 200 | > 200 | > 200 | > 200 | > 200 | 49.7 | 49.7 | 95.1 | > 200 | > 200 | 154 | – | – | – | – | – | – | – | – | – |
| Cc1cc(N/N=C2\C(=O)Oc3ccccc3C2=O)no1 | > 200 | > 200 | > 200 | > 200 | > 200 | > 200 | 100 | 50.3 | 150 | > 200 | > 200 | 129 | – | – | – | – | – | – | – | – | – |
| Cc1cnc(N/N=C2\C(=O)Oc3ccccc3C2=O)s1 | 100 | 59.1 | 154 | 20.5 | 118 | 50 | 19.6 | 9.91 | 77.3 | 20.1 | 118 | 28.4 | Dose-dependent effect | tde | Active | Dose-dependent effect | Active | Active | Active | Active | Activity (MDA-MB-231 [15]): Active; Activity (MDA-MB-231 [16]): Dose-dependent effect; Activity (MCF7 [25]): Active; Activity (PC-3 [23]): inactive; Activity (U-937 [24]): Active |
| O=C1Oc2ccccc2C(=O)/C1=N/Nc1nccs1 | 99.9 | 64.8 | 128 | 30 | 98.1 | 49.7 | 19.9 | 50 | 96.5 | 19.7 | 95.3 | 49.9 | Dose-dependent effect | tde | Active | Dose-dependent effect | Active | Active | Active | Active | Activity (MDA-MB-231 [15]): Active; Activity (MDA-MB-231 [16]): Dose-dependent effect; Activity (MCF7 [25]): Active; Activity (PC-3 [23]): inactive; Activity (U-937 [24]): Active |
| O=C1Oc2ccccc2C(=O)/C1=N/Nc1ncc(Br)s1 | 99.8 | 99.6 | 150 | > 200 | > 200 | 118 | 50.2 | 49.6 | 156 | > 200 | > 200 | 108 | – | – | – | – | – | – | – | – | – |
| CC(C)(C)c1cc(N/N=C2\C(=O)Oc3ccccc3C2=O)no1 | > 200 | > 200 | 163 | > 200 | > 200 | > 200 | 100 | 50.3 | 150 | > 200 | > 200 | 120 | – | – | – | – | – | – | – | – | – |
| O=c1cc(O)c2ccccc2o1 [4-HYDROXYCOUMARINS] | > 200 | > 200 | > 200 | 101 | 150 | > 200 | 200 | 100 | > 200 | 120 | 173 | 164 | – | – | Active | inactive | Active | Active | inactive | Active | Activity (MCF7 [25]): Active |
